Data taken from ChEMBL document CHEMBL3045304, “Sesquiterpene lactones with potential use as natural herbicide models. 2. guaianolides” (2000).
Calls of active or inactive are those of the source. The calls are words filed in the database; no cut-off is given here.

Tests used:
Allium cepa [1] = assay: Inhibition of germination of Allium cepa cv. Valenciana (onion) at 0.1 mM or 1 mM after 5 days relative to untreated control; assay type: functional
Triticum aestivum [2] = assay: Inhibition of root length of Triticum aestivum cv. Cortex (wheat) at 0.1 mM or 1 mM after 5 days relative to untreated control; assay type: functional
How it was run: (§1)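 Wheat: 10 seeds per dish on filter paper with 5 mL test solution, 5 days in the dark at 25 °C, 10 replicates per concentration. Stock test solutions were 10^-3 or 10^-4 M in 10 mM MES, with lower levels made by dilution, all at pH 6.0. Parallel controls were run. Output is % difference from control.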

Triticum aestivum [3] = assay: Inhibition of hypocotyl length of Triticum aestivum cv. Cortex (wheat) at 0.1 mM or 1 mM after 5 days relative to untreated control; assay type: functional; how it was run: as §1
Triticum aestivum [4] = assay: Inhibition of germination of Triticum aestivum cv. Cortex (wheat) at 0.1 mM or 1 mM after 5 days relative to untreated control; assay type: functional; how it was run: as §1
Solanum lycopersicum [5] = assay: Inhibition of hypocotyl length of Solanum lycopersicum cv. Tres Cantos (tomato) at 0.1 mM or 1 mM after 5 days relative to untreated control; assay type: functional
How it was run: (§2)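 Lettuce and tomato seeds, 25 per dish on filter paper, received 5 mL test solution. Incubation was 5 days in the dark at 25 °C, with four replicates per concentration. Solutions were made at 10^-3 or 10^-4 M in 10 mM MES, diluted serially, and adjusted to pH 6.0. Parallel controls were run. Results are % difference from control.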

Solanum lycopersicum [6] = assay: Inhibition of root length of Solanum lycopersicum cv. Tres Cantos (tomato) at 0.1 mM or 1 mM after 5 days relative to untreated control; assay type: functional; how it was run: as §2
Allium cepa [7] = assay: Inhibition of root length of Allium cepa cv. Valenciana (onion) at 0.1 mM or 1 mM after 5 days relative to untreated control; assay type: functional
Triticum aestivum [8] = assay: Stimulation of hypocotyl length of Triticum aestivum cv. Cortex (wheat) at 0.1 mM or 1 mM after 5 days relative to untreated control; assay type: functional; how it was run: as §1
Allium cepa [9] = assay: Stimulation of germination of Allium cepa cv. Valenciana (onion) at 0.1 mM or 1 mM after 5 days relative to untreated control; assay type: functional
Triticum aestivum [10] = assay: Stimulation of root length of Triticum aestivum cv. Cortex (wheat) at 0.1 mM or 1 mM after 5 days relative to untreated control; assay type: functional; how it was run: as §1
Solanum lycopersicum [11] = assay: Inhibition of germination of Solanum lycopersicum cv. Tres Cantos (tomato) at 0.1 mM or 1 mM after 5 days relative to untreated control; assay type: functional; how it was run: as §2
Lactuca sativa [12] = assay: Inhibition of hypocotyl length of Lactuca sativa cv. Roman (lettuce) at 0.1 mM or 1 mM after 5 days relative to untreated control; assay type: functional; how it was run: as §2
Lactuca sativa [13] = assay: Inhibition of root length of Lactuca sativa cv. Roman (lettuce) at 0.1 mM or 1 mM after 5 days relative to untreated control; assay type: functional; how it was run: as §2
Lactuca sativa [14] = assay: Inhibition of germination of Lactuca sativa cv. Roman (lettuce) at 0.1 mM or 1 mM after 5 days relative to untreated control; assay type: functional; how it was run: as §2
Triticum aestivum [15] = assay: Stimulation of germination of Triticum aestivum cv. Cortex (wheat) at 0.1 mM or 1 mM after 5 days relative to untreated control; assay type: functional; how it was run: as §1
Solanum lycopersicum [16] = assay: Stimulation of hypocotyl length of Solanum lycopersicum cv. Tres Cantos (tomato) at 0.1 mM or 1 mM after 5 days relative to untreated control; assay type: functional; how it was run: as §2
Solanum lycopersicum [17] = assay: Stimulation of root length of Solanum lycopersicum cv. Tres Cantos (tomato) at 0.1 mM or 1 mM after 5 days relative to untreated control; assay type: functional; how it was run: as §2
Solanum lycopersicum [18] = assay: Stimulation of germination of Solanum lycopersicum cv. Tres Cantos (tomato) at 0.1 mM or 1 mM after 5 days relative to untreated control; assay type: functional; how it was run: as §2
Lepidium sativum [19] = assay: Stimulation of hypocotyl length of Lepidium sativum at 0.1 mM or 1 mM after 5 days relative to untreated control; assay type: functional
Lepidium sativum [20] = assay: Stimulation of root length of Lepidium sativum at 0.1 mM or 1 mM after 5 days relative to untreated control; assay type: functional
Lactuca sativa [21] = assay: Stimulation of root length of Lactuca sativa cv. Roman (lettuce) at 0.1 mM or 1 mM after 5 days relative to untreated control; assay type: functional; how it was run: as §2
Lactuca sativa [22] = assay: Stimulation of hypocotyl length of Lactuca sativa cv. Roman (lettuce) at 0.1 mM or 1 mM after 5 days relative to untreated control; assay type: functional; how it was run: as §2
Lactuca sativa [23] = assay: Stimulation of germination of Lactuca sativa cv. Roman (lettuce) at 0.1 mM or 1 mM after 5 days relative to untreated control; assay type: functional; how it was run: as §2
Lepidium sativum [24] = assay: Inhibition of root length of Lepidium sativum at 0.1 mM or 1 mM after 4 days relative to untreated control
Lepidium sativum [25] = assay: Inhibition of germination of Lepidium sativum at 0.1 mM or 1 mM after 4 days relative to untreated control
Lepidium sativum [26] = assay: Inhibition of hypocotyl length of Lepidium sativum at 0.1 mM or 1 mM after 4 days relative to untreated control
Allium cepa [27] = assay: Stimulation of root length of Allium cepa cv. Valenciana (onion) at 0.1 mM or 1 mM after 7 days relative to untreated control
Allium cepa [28] = assay: Inhibition of hypocotyl length of Allium cepa cv. Valenciana (onion) at 0.1 mM or 1 mM after 7 days relative to untreated control
Allium cepa [29] = assay: Stimulation of hypocotyl length of Allium cepa cv. Valenciana (onion) at 0.1 mM or 1 mM after 7 days relative to untreated control
Lepidium sativum [30] = assay: Inhibition of germination of Lepidium sativum at 0.1 mM or 1 mM after 5 days relative to untreated control; assay type: functional
Lepidium sativum [31] = assay: Inhibition of germination of Lepidium sativum at 0.1 mM or 1 mM after 4 days relative to untreated control; parameters: scale not given: the % may be the effect or the level left
Allium cepa [32] = assay: Stimulation of germination of Allium cepa cv. Valenciana (onion) at 0.1 mM or 1 mM after 7 days relative to untreated control

| SMILES | inhibition (Allium cepa [1]) | inhibition (Solanum lycopersicum [5]) | inhibition (Solanum lycopersicum [6]) | inhibition (Allium cepa [7]) | Activity (Triticum aestivum [8]) | Activity (Triticum aestivum [10]) | inhibition (Solanum lycopersicum [11]) | Activity (Triticum aestivum [15]) | Activity (Solanum lycopersicum [16]) | Activity (Solanum lycopersicum [17]) | Activity (Solanum lycopersicum [18]) | Activity (Lepidium sativum [19]) | Activity (Lepidium sativum [20]) | Activity (Lactuca sativa [21]) | Activity (Lactuca sativa [22]) | Activity (Lactuca sativa [23]) | inhibition (INH) (Lepidium sativum [24]) | Activity (Allium cepa [27]) | inhibition (Allium cepa [28]) | Activity (Allium cepa [29]) | also measured |
| --- | --- | --- | --- | --- | --- | --- | --- | --- | --- | --- | --- | --- | --- | --- | --- | --- | --- | --- | --- | --- | --- |
| C=C1CC[C@H]2[C@H](CO)C(=O)O[C@@H]2[C@@]2(O)C(=C)[C@H](O)C[C@@H]12 | inactive | inactive | inactive | inactive | inactive | inactive | inactive | <20% | inactive | inactive | inactive | 20% | >40% | 20% | >40% | 20% | >40% | inactive | inactive | inactive | inhibition (Triticum aestivum [2]): inactive; inhibition (Triticum aestivum [3]): inactive; inhibition (INH) (Triticum aestivum [4]): <20%; Activity (Allium cepa [9]): inactive; inhibition (INH) (Lactuca sativa [12]): >40%; inhibition (INH) (Lactuca sativa [13]): 20%; inhibition (INH) (Lactuca sativa [14]): 20%; Activity (Lepidium sativum [25]): inactive; inhibition (Lepidium sativum [25]): inactive; inhibition (INH) (Lepidium sativum [26]): 20% |
| C=C1CC[C@H]2C(=C)CC[C@H]3C(=C)C(=O)O[C@@H]3[C@@H]12 [DEHYDROCOSTUSLACTONE] | – | inactive | inactive | – | 20% | >40% | inactive | >40% | inactive | inactive | inactive | >40% | >40% | inactive | <20% | 20% | >40% | – | – | – | inhibition (INH) (Triticum aestivum [2]): >40%; inhibition (INH) (Triticum aestivum [3]): 20%; inhibition (INH) (Triticum aestivum [4]): >40%; inhibition (INH) (Lepidium sativum [30]): 20%; inhibition (INH) (Lactuca sativa [12]): <20%; inhibition (Lactuca sativa [13]): inactive; inhibition (INH) (Lactuca sativa [14]): 20%; Activity (Lepidium sativum [31]): 20%; inhibition (INH) (Lepidium sativum [26]): >40% |
| C=C1C(=O)O[C@H]2[C@H]1CCC(=C)[C@]13C[C@@H](O)C(=C)[C@]21OC(C)(C)O3 | inactive | inactive | inactive | inactive | <20% | <20% | inactive | inactive | inactive | inactive | inactive | >40% | >40% | 20% | inactive | <20% | >40% | inactive | inactive | inactive | inhibition (INH) (Triticum aestivum [2]): <20%; inhibition (INH) (Triticum aestivum [3]): <20%; inhibition (Triticum aestivum [4]): inactive; Activity (Allium cepa [9]): inactive; inhibition (INH) (Lepidium sativum [30]): 20%; inhibition (Lactuca sativa [12]): inactive; inhibition (INH) (Lactuca sativa [13]): 20%; inhibition (INH) (Lactuca sativa [14]): <20%; Activity (Lepidium sativum [31]): 20%; inhibition (INH) (Lepidium sativum [26]): >40% |
| C=C1C(=O)O[C@H]2[C@H]1CCC(=C)[C@]1(O)C[C@@H](O)C(=C)[C@]21O | inactive | inactive | inactive | inactive | <20% | <20% | – | inactive | inactive | inactive | <20% | inactive | <20% | <20% | 20% | inactive | <20% | inactive | inactive | inactive | inhibition (INH) (Triticum aestivum [2]): <20%; inhibition (INH) (Triticum aestivum [3]): <20%; inhibition (Triticum aestivum [4]): inactive; inhibition (INH) (Solanum lycopersicum [11]): <20%; inhibition (INH) (Lactuca sativa [12]): 20%; inhibition (INH) (Lactuca sativa [13]): <20%; inhibition (Lactuca sativa [14]): inactive; Activity (Lepidium sativum [25]): inactive; inhibition (Lepidium sativum [25]): inactive; inhibition (Lepidium sativum [26]): inactive; Activity (Allium cepa [32]): inactive |
| C=C1CC[C@H]2[C@H](C)C(=O)O[C@@H]2[C@@]2(O)C(=C)[C@H](O)C[C@@]12O | inactive | inactive | inactive | inactive | inactive | inactive | inactive | inactive | inactive | inactive | inactive | <20% | <20% | >40% | >40% | 20% | <20% | inactive | inactive | inactive | inhibition (Triticum aestivum [2]): inactive; inhibition (Triticum aestivum [3]): inactive; inhibition (Triticum aestivum [4]): inactive; Activity (Allium cepa [9]): inactive; inhibition (INH) (Lactuca sativa [12]): >40%; inhibition (INH) (Lactuca sativa [13]): >40%; inhibition (INH) (Lactuca sativa [14]): 20%; Activity (Lepidium sativum [25]): inactive; inhibition (Lepidium sativum [25]): inactive; inhibition (INH) (Lepidium sativum [26]): <20% |
| CC1=CC(=O)C2=C(C)C[C@H](O)[C@H]3[C@H](OC(=O)[C@@H]3C)[C@@H]12 [8ALPHA-HYDROXYACHILLIN] | inactive | – | inactive | inactive | inactive | inactive | – | inactive | <20% | inactive | <20% | inactive | inactive | inactive | inactive | inactive | – | inactive | inactive | inactive | inhibition (Triticum aestivum [2]): inactive; inhibition (Triticum aestivum [3]): inactive; inhibition (Triticum aestivum [4]): inactive; inhibition (INH) (Solanum lycopersicum [5]): <20%; inhibition (INH) (Solanum lycopersicum [11]): <20%; inhibition (Lactuca sativa [12]): inactive; inhibition (Lactuca sativa [13]): inactive; inhibition (Lactuca sativa [14]): inactive; inhibition (Lepidium sativum [24]): inactive; Activity (Lepidium sativum [25]): inactive; inhibition (Lepidium sativum [25]): inactive; inhibition (Lepidium sativum [26]): inactive; Activity (Allium cepa [32]): inactive |
